Experiments:
[1] = system: regulatory T cells (Tregs) in peripheral blood mononuclear cells (PBMCs); settings: PBMCs incubated for 24 h with high-dose JPI-289; cited from earlier work
tMCAO stroke model = tMCAO stroke model using monkeys; cited from earlier work
[2] = SAD study safety and tolerability assessment; type: in vivo, human; settings: for Number of Subjects with AEs (%) / Number of Subjects with Drug Related AEs (% total): 6 subjects
In short: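 Randomised, double-blind, placebo-controlled trial in healthy Korean males (active:placebo 6:2 per group), single iv infusion in normal saline over 0.5 h at 35–600 mg. Dose escalation was decided by the DSMB. Subjects were in-house days 1–2, revisited day 3, and had follow-up 7 days post-dose. Monitoring covered vital signs, 12-lead ECG, haematology, chemistry, urinalysis, physical exams and AEs, with relationship to drug assigned.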

[3] = Major metabolites in samples of the highest dose groups; type: in vivo, human; settings: 600 mg in SAD and 450 mg in MAD
Single ascending dose = type: in vivo, human; settings: for Tmax: max]
In short: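 Single 0.5 h iv infusion in saline. Plasma sampled predose to 48 h, stored −70°C; urine collected in intervals to 24 h with volumes. Validated HPLC-MS/MS, deuterated internal standard, positive ESI MRM m/z 344.3→201.2. Plasma range 1–3000 or 10–30,000 ng/mL and urine 5–15,000 or 50–150,000 ng/mL, by dose group. Noncompartmental analysis on actual times; AUCinf = AUClast + Clast/λz; CLR = Ae/AUClast.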

[4] = rats, 4-week GLP toxicology study; cited from earlier work
stroke animal model = settings: ref unpublished data on file, Jeil Pharma, Seoul, Korea; cited from earlier work
[5] = single iv dose, n=40, number of subjects [cases]
[6] = single iv 35 mg over 0.5 h, n=6, mean (SD)
[7] = single iv 75 mg over 0.5 h, n=6, mean (SD)
[8] = single iv 150 mg over 0.5 h, n=6, mean (SD)
[9] = single iv 300 mg over 0.5 h, n=6, mean (SD)
[10] = single iv 600 mg over 0.5 h, n=6, mean (SD)
[11] = single iv, all doses 35-600 mg, Total n=30, mean (SD)

CCOc1cc(CN2CCOCC2)cc2[nH]c(=O)c3c(c12)NCCC3.Cl.Cl.O.O [JPI-289]
proportions of regulatory T cells (Tregs) [1]: can be increased | decrease in infarction volume (tMCAO stroke model): 53% | intensity of AEs ([2]; SAD): mild in intensity | abnormalities in laboratory tests, physical examinations, vital signs, or electrocardiograms ([2]; SAD and MAD): No clinically significant abnormalities | intensity of AEs ([2]; SAD and MAD studies together): all mild in intensity | maximum tolerated dose ([2]; SAD, decided by DSMB, dizziness as dose-limiting toxicity): 600 mg | tolerability ([2]; SAD, dose range 35–600 mg): well tolerated | serious AEs ([2]; entire course of the study (SAD and MAD)): No serious AEs occurred | Number of Subjects with AEs (%) ([2]; single iv dose 35 mg): 3 (50.0) | Number of Subjects with Drug Related AEs (% total) ([2]; single iv dose 35 mg): 1 (16.7) | Number of Subjects with AEs (%) ([2]; single iv dose 75 mg): 0 (0.0) | Number of Subjects with Drug Related AEs (% total) ([2]; single iv dose 75 mg): 0 (0.0) | Number of Subjects with AEs (%) ([2]; single iv dose 150 mg): 0 (0.0) | Number of Subjects with Drug Related AEs (% total) ([2]; single iv dose 150 mg): 0 (0.0) | Number of Subjects with AEs (%) ([2]; single iv dose 300 mg): 0 (0.0) | Number of Subjects with Drug Related AEs (% total) ([2]; single iv dose 300 mg): 0 (0.0) | Number of Subjects with AEs (%) ([2]; single iv dose 600 mg): 3 (50.0) | Number of Subjects with Drug Related AEs (% total) ([2]; single iv dose 600 mg): 3 (50.0) | Abdominal discomfort, Drug-Related [2, 5]: 0 [0] | Abdominal discomfort, Not Related [2, 5]: 0 [0] | Abdominal discomfort, Total [2, 5]: 0 [0] | Bilirubin total increased, Drug-Related [2, 5]: 1 [1] | Bilirubin total increased, Not Related [2, 5]: 0 [0] | Bilirubin total increased, Total [2, 5]: 1 [1] | Diarrhea, Drug-Related [2, 5]: 0 [0] | Diarrhea, Not Related [2, 5]: 1 [1] | Diarrhea, Total [2, 5]: 1 [1] | Dizziness, Drug-Related [2, 5]: 3 [4] | Dizziness, Not Related [2, 5]: 0 [0] | Dizziness, Total [2, 5]: 3 [4] | Fever, Drug-Related [2, 5]: 0 [0] | Fever, Not Related [2, 5]: 0 [0] | Fever, Total [2, 5]: 0 [0] | Headache, Drug-Related [2, 5]: 0 [0] | Headache, Not Related [2, 5]: 0 [0] | Headache, Total [2, 5]: 0 [0] | Heart rate increased, Drug-Related [2, 5]: 0 [0] | Heart rate increased, Not Related [2, 5]: 1 [1] | Heart rate increased, Total [2, 5]: 1 [1] | Sinus tachycardia, Drug-Related [2, 5]: 0 [0] | Sinus tachycardia, Not Related [2, 5]: 0 [0] | Sinus tachycardia, Total [2, 5]: 0 [0] | Stomatitis, Drug-Related [2, 5]: 0 [0] | Stomatitis, Not Related [2, 5]: 0 [0] | Stomatitis, Total [2, 5]: 0 [0] | Urticaria, Drug-Related [2, 5]: 0 [0] | Urticaria, Not Related [2, 5]: 0 [0] | Urticaria, Total [2, 5]: 0 [0] | number of metabolites detected [3]: Twenty-two | AUCinf (Single ascending dose; [6]): 665.50 (149.62) ng·h/mL | AUCinf/dose (Single ascending dose; [6]): 19.01 (4.28) ng·h/mL/mg | AUClast (Single ascending dose; [6]): 658.82 (148.39) ng·h/mL | Ae (amount of unchanged drug in urine) (Single ascending dose; [6]): 0.56 (0.22) mg | CL (Single ascending dose; [6]): 54.88 (12.54) L/h | CLR (renal clearance) (Single ascending dose; [6]): 0.84 (0.28) L/h | Cmax (Single ascending dose; [6]): 422.72 (102.10) ng/mL | Cmax/dose (Single ascending dose; [6]): 12.08 (2.92) ng/mL/mg | Vd,ss (Single ascending dose; [6]): 101.33 (26.74) L | Vz (Single ascending dose; [6]): 160.73 (42.91) L | t1/2z (Single ascending dose; [6]): 2.18 (1.01) h | Tmax (Single ascending dose; single iv 35 mg over 0.5 h, n=6, median [min): 0.47 [0.33, 0.50] h | AUCinf (Single ascending dose; [7]): 1947.57 (366.92) ng·h/mL | AUCinf/dose (Single ascending dose; [7]): 25.97 (4.89) ng·h/mL/mg | AUClast (Single ascending dose; [7]): 1940.45 (367.40) ng·h/mL | Ae (amount of unchanged drug in urine) (Single ascending dose; [7]): 1.74 (0.71) mg | CL (Single ascending dose; [7]): 39.77 (8.07) L/h | CLR (renal clearance) (Single ascending dose; [7]): 0.88 (0.26) L/h | Cmax (Single ascending dose; [7]): 1197.77 (173.37) ng/mL | Cmax/dose (Single ascending dose; [7]): 15.97 (2.31) ng/mL/mg | Vd,ss (Single ascending dose; [7]): 91.18 (17.49) L | Vz (Single ascending dose; [7]): 183.32 (61.92) L | t1/2z (Single ascending dose; [7]): 3.21 (0.81) h | Tmax (Single ascending dose; single iv 75 mg over 0.5 h, n=6, median [min): 0.48 [0.33, 0.52] h | AUCinf (Single ascending dose; [8]): 6057.90 (1533.04) ng·h/mL | AUCinf/dose (Single ascending dose; [8]): 40.39 (10.22) ng·h/mL/mg | AUClast (Single ascending dose; [8]): 6029.78 (1520.32) ng·h/mL | Ae (amount of unchanged drug in urine) (Single ascending dose; [8]): 5.31 (1.49) mg | CL (Single ascending dose; [8]): 26.41 (8.03) L/h | CLR (renal clearance) (Single ascending dose; [8]): 0.89 (0.21) L/h | Cmax (Single ascending dose; [8]): 2481.05 (502.31) ng/mL | Cmax/dose (Single ascending dose; [8]): 16.54 (3.35) ng/mL/mg | Vd,ss (Single ascending dose; [8]): 85.17 (15.31) L | Vz (Single ascending dose; [8]): 118.12 (34.25) L | t1/2z (Single ascending dose; [8]): 3.12 (0.40) h | Tmax (Single ascending dose; single iv 150 mg over 0.5 h, n=6, median [min): 0.48 [0.43, 0.50] h | AUCinf (Single ascending dose; [9]): 10,061.82 (3690.15) ng·h/mL | AUCinf/dose (Single ascending dose; [9]): 33.54 (12.30) ng·h/mL/mg | AUClast (Single ascending dose; [9]): 9786.58 (3534.51) ng·h/mL | Ae (amount of unchanged drug in urine) (Single ascending dose; [9]): 8.37 (3.65) mg | CL (Single ascending dose; [9]): 34.28 (15.06) L/h | CLR (renal clearance) (Single ascending dose; [9]): 0.91 (0.45) L/h | Cmax (Single ascending dose; [9]): 4842.02 (1202.57) ng/mL | Cmax/dose (Single ascending dose; [9]): 16.14 (4.01) ng/mL/mg | Vd,ss (Single ascending dose; [9]): 92.52 (15.20) L | Vz (Single ascending dose; [9]): 124.50 (30.65) L | t1/2z (Single ascending dose; [9]): 2.73 (0.76) h | Tmax (Single ascending dose; single iv 300 mg over 0.5 h, n=6, median [min): 0.48 [0.17, 0.50] h | AUCinf (Single ascending dose; [10]): 32,228.35 (11,796.05) ng·h/mL | AUCinf/dose (Single ascending dose; [10]): 53.71 (19.66) ng·h/mL/mg | AUClast (Single ascending dose; [10]): 32,066.88 (11,725.80) ng·h/mL | Ae (amount of unchanged drug in urine) (Single ascending dose; [10]): 25.32 (6.50) mg | CL (Single ascending dose; [10]): 21.34 (9.69) L/h | CLR (renal clearance) (Single ascending dose; [10]): 0.84 (0.20) L/h | Cmax (Single ascending dose; [10]): 10,381.25 (2097.17) ng/mL | Cmax/dose (Single ascending dose; [10]): 17.30 (3.50) ng/mL/mg | Vd,ss (Single ascending dose; [10]): 73.01 (13.20) L | Vz (Single ascending dose; [10]): 81.46 (16.60) L | t1/2z (Single ascending dose; [10]): 2.88 (0.72) h | Tmax (Single ascending dose; single iv 600 mg over 0.5 h, n=6, median [min): 0.50 [0.48, 0.52] h | AUCinf (Single ascending dose; [11]): 10,192.23 (12,791.37) ng·h/mL | AUCinf/dose (Single ascending dose; [11]): 34.52 (16.32) ng·h/mL/mg | AUClast (Single ascending dose; [11]): 10,096.50 (12,719.54) ng·h/mL | Ae (amount of unchanged drug in urine) (Single ascending dose; [11]): 8.26 (9.65) mg | CL (Single ascending dose; [11]): 35.33 (15.66) L/h | CLR (renal clearance) (Single ascending dose; [11]): 0.87 (0.27) L/h | Cmax (Single ascending dose; [11]): 3864.96 (3789.52) ng/mL | Cmax/dose (Single ascending dose; [11]): 15.61 (3.55) ng/mL/mg | Vd,ss (Single ascending dose; [11]): 88.64 (19.42) L | Vz (Single ascending dose; [11]): 133.63 (51.80) L | t1/2z (Single ascending dose; [11]): 2.83 (0.80) h | Tmax (Single ascending dose; single iv, all doses 35-600 mg, Total n=30, median [min): 0.48 [0.17, 0.52] h | no observed adverse event level [4]: 40 mg/kg | time after stroke onset at which treatment showed efficacy (stroke animal model): more than 10 h
